{"data": "Measured values collected from several papers", "target": "Interleukin-1 receptor-associated kinase 1 (IRAK1, Homo sapiens, UniProt P51617)", "note": "Each line is one published result; the experiments were not run side by side."}
{"Structure (SMILES)": "Cc1ccc(Nc2nccc(N(C)c3ccc4c(C)n(C)nc4c3)n2)cc1S(N)(=O)=O", "read-out": "enzyme activity", "mode": "inhibitor", "tested at": "10 µM", "quantity": "inhibition", "result": "25%"}
{"Structure (SMILES)": "CN(C)C1CCN(CC#Cc2nn(C3CCCC3)c3nc(NCc4ccccc4)ncc23)C1 (stereo not drawn)", "read-out": "enzyme activity", "mode": "inhibitor", "technique": "FRET", "tested at": "10 µM", "quantity": "inhibition", "result": "37%"}
{"Structure (SMILES)": "Cc1nc(Cc2cccc(C(F)(F)F)c2)sc1-c1ccc(C(N)=O)nc1", "read-out": "cell-free assay", "technique": "competition with immobilised ligand", "tested at": "1 µM", "quantity": "remaining binding", "result": "100%"}
{"Structure (SMILES)": "CCN(CC)c1ccc(C2=NNC(=O)CC2C)cc1[N+](=O)[O-] (stereo not drawn)", "read-out": "enzyme activity", "mode": "inhibitor", "tested at": "10 µM", "quantity": "remaining activity", "result": "89%"}
{"Structure (SMILES)": "Cc1ccc(C(=O)Nc2ccc(CN3CCN(C)CC3)c(C(F)(F)F)c2)cc1C#Cc1cnc2cccnn12", "read-out": "enzyme activity", "mode": "inhibitor", "tested at": "23.5 nM", "quantity": "remaining activity", "result": "54%"}
{"Structure (SMILES)": "Nc1ncnc2occ(-c3ccc(NC(=O)Nc4cc(C(F)(F)F)ccc4F)cc3)c12", "read-out": "cell-free assay", "mode": "inhibitor", "tested at": "20 µM", "quantity": "remaining signal", "result": "0.85%"}
{"Structure (SMILES)": "Cc1cnc(NC2CCOCC2)nc1-n1cnc(C(=O)NC(CN)c2cc(F)cc(Cl)c2)c1 (stereo not drawn)", "read-out": "enzyme activity", "mode": "inhibitor", "technique": "radiometric", "tested at": "1 µM", "quantity": "remaining activity", "result": "101%"}
{"Structure (SMILES)": "COc1cc(/C=C/C(=O)CC(=O)/C=C/c2ccc(O)c(OC)c2)ccc1O", "read-out": "enzyme activity", "mode": "inhibitor", "tested at": "1 µM", "quantity": "activity vs control", "result": "97%"}
{"Structure (SMILES)": "C=CC(=O)Nc1cc(Nc2nccc(Nc3cc(Cl)c(F)cc3C(C)(C)O)n2)c(OC)cc1N1CC[C@@H](N(C)C)C1", "read-out": "enzyme activity", "mode": "inhibitor", "tested at": "1 µM", "quantity": "inhibition", "result": "11%"}
{"Structure (SMILES)": "O=C(Nc1cnn(-c2csc(C(=O)NC3COC3)c2)c1)Nc1ccccc1Cl", "read-out": "enzyme activity", "mode": "inhibitor", "tested at": "5 µM", "quantity": "remaining activity", "result": "112%"}
{"Structure (SMILES)": "FC(F)(F)Oc1cccc(-c2cnc3ccc(-c4ccncc4)nn23)c1", "read-out": "enzyme activity", "mode": "inhibitor", "technique": "radiometric", "tested at": "1 µM", "quantity": "activity vs control", "result": "52%"}
{"Structure (SMILES)": "CNC(=O)c1cc(Oc2ccc(NC(=O)Nc3ccc(Cl)c(C(F)(F)F)c3)cc2)ccn1", "read-out": "enzyme activity", "mode": "inhibitor", "tested at": "10 µM", "quantity": "inhibition", "result": "60%"}
{"Structure (SMILES)": "COc1cc(-c2cc(-c3ccc(N4CCNCC4)cc3)cnc2C)cc(OC)c1OC", "read-out": "enzyme activity", "mode": "inhibitor", "tested at": "0.1 µM", "quantity": "inhibition", "result": "2%"}
{"Structure (SMILES)": "O=C1Nc2ccc(Cl)cc2C1=Cc1cc(Cl)c(O)c(Cl)c1", "read-out": "cell-free assay", "tested at": "0.5 µM", "quantity": "remaining signal", "result": "95.4%"}
{"Structure (SMILES)": "c1ccc(CNc2nc(N3CCOc4ccccc43)nc3c2CCCC3)cc1", "read-out": "target engagement in cells", "mode": "inhibitor", "technique": "chemoproteomics", "tested at": "20 mM", "quantity": "inhibition", "result": "-2.4%"}
{"Structure (SMILES)": "CCOC(=O)c1cc2cc(-c3cc(C(=O)NCc4ccc(C(=O)O)cc4)nn3C)ccc2[nH]1", "read-out": "cell-free assay", "technique": "competition with immobilised ligand", "tested at": "0.1 µM", "quantity": "remaining binding", "result": "85%"}
{"Structure (SMILES)": "COc1cc2nccc(Oc3ccc(NC(=O)c4c5n(n(-c6ccc(F)cc6)c4=O)CCCC5)cc3)c2cc1OC", "read-out": "enzyme activity", "mode": "inhibitor", "tested at": "0.1 µM", "quantity": "inhibition", "result": "-7%"}
{"Structure (SMILES)": "CNC(=O)Nc1ccc2c(c1)[C@@]1(CC2)OC(=O)N(CC(=O)N(Cc2ccc(F)cc2)[C@@H](C)C(F)(F)F)C1=O", "read-out": "cell-free assay", "technique": "competition with immobilised ligand", "tested at": "1 µM", "quantity": "remaining binding", "result": "88%"}
{"Structure (SMILES)": "Cc1ccc(C(=O)NCc2ccsc2)cc1C#Cc1cn(C(C)C)c2ncnc(N)c12", "read-out": "enzyme activity", "mode": "inhibitor", "tested at": "1 µM", "quantity": "activity vs control", "result": "86%"}
{"Structure (SMILES)": "CC(C)(C)c1nc2c(s1)c1nc(N)ncc1c1ccc(NS(=O)(=O)c3c(F)cccc3F)c(F)c12", "read-out": "enzyme activity", "mode": "inhibitor", "technique": "radiometric", "tested at": "1 µM", "quantity": "remaining activity", "result": "90%"}
{"Structure (SMILES)": "CC(=O)N1CCC(c2ccc(C(=O)NC3=NCCN3)cc2C(F)(F)F)CC1", "read-out": "cell-free assay", "technique": "competition with immobilised ligand", "tested at": "1 µM", "quantity": "remaining binding", "result": "78%"}
{"Structure (SMILES)": "O=C1NC(=O)c2cc(Nc3ccc(F)cc3)c(Nc3ccc(F)cc3)cc21", "read-out": "cell-free assay", "tested at": "0.5 µM", "quantity": "remaining signal", "result": "88.5%"}
{"Structure (SMILES)": "Cc1cc(C)c(-n2ccn3nc(-c4cccnc4)cc23)cc1NC(=O)c1cc(C#N)cc(S(F)(F)(F)(F)F)c1", "read-out": "cell-free assay", "technique": "competition with immobilised ligand", "tested at": "0.1 µM", "quantity": "remaining binding", "result": "87.3%"}
{"Structure (SMILES)": "CCN(CC)CCNC(=O)c1c(C)[nH]c(/C=C2\\C(=O)Nc3ccc(F)cc32)c1C", "read-out": "enzyme activity", "mode": "inhibitor", "tested at": "10 µM", "quantity": "inhibition", "result": "86%"}
{"Structure (SMILES)": "Cc1nc(N2CC[C@@H](O)C2)ncc1-c1cc(C(F)(F)F)cc2[nH]ncc12", "read-out": "binding", "technique": "competition with immobilised ligand", "tested at": "1 µM", "quantity": "remaining binding", "result": "100%"}
{"Structure (SMILES)": "CN1CC(Oc2cnc(C#N)cc2-c2ccn3nc(NC(=O)C4CC4)cc3c2)C1", "read-out": "enzyme activity", "mode": "inhibitor", "tested at": "1 µM", "quantity": "inhibition", "result": "38%"}
{"Structure (SMILES)": "O=C(Nc1ccc(Oc2ccc(F)cc2)cc1)N1CCc2ncccc2[C@H]1c1ccc(F)cc1", "read-out": "cell-free assay", "technique": "competition with immobilised ligand", "tested at": "1 µM", "quantity": "remaining binding", "result": "88%"}
{"Structure (SMILES)": "COc1cc(Nc2cnc(C#N)c(O[C@H](C)CN(C)C)n2)ncc1-c1cnn(C)c1", "read-out": "enzyme activity", "mode": "inhibitor", "technique": "radiometric", "tested at": "1 µM", "quantity": "remaining activity", "result": "17%"}
{"Structure (SMILES)": "Cc1cc(NC(=O)c2cccc3cc(-c4cccc5[nH]nc(N)c45)ccc23)ccc1F", "read-out": "enzyme activity", "mode": "inhibitor", "tested at": "0.1 µM", "quantity": "activity vs control", "result": "100%"}
{"Structure (SMILES)": "O=C(NC[C@@H]1[C@H]2CN(C(=O)OCc3cc(C(F)(F)F)cc(C(F)(F)F)c3)C[C@@H]12)c1ccc2[nH]nnc2c1", "read-out": "cell-free assay", "technique": "competition with immobilised ligand", "tested at": "1 µM", "quantity": "remaining binding", "result": "98%"}
